Our source for the Potency ratio values is ChEMBL document CHEMBL1131233, “Synthesis and structure-activity relationships of bafilomycin A1 derivatives as inhibitors of vacuolar H+-ATPase” (J Med Chem, 1998).

Each structure is given as a SMILES string.

V-type proton ATPase subunit B, brain isoform (Bos taurus), sequence (P31408 whole entry, canonical isoform): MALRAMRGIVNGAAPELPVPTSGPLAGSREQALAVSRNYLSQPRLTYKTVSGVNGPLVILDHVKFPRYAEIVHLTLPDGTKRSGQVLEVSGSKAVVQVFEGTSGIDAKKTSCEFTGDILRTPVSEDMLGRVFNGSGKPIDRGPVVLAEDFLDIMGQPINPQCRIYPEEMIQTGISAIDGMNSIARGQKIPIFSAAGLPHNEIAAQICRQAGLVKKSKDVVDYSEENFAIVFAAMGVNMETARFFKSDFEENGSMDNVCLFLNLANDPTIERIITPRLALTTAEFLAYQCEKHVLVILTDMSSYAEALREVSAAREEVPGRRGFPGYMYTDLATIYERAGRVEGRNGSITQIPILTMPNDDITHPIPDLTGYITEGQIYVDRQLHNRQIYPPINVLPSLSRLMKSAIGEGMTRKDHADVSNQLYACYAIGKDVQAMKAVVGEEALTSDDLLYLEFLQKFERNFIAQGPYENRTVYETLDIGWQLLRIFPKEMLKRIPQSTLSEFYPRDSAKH

In the test the target is V-type proton ATPase subunit B, brain isoform (Bos taurus) (UniProt P31408). As to the kind of experiment: Inhibition of V-ATPase-driven proton transport in membrane vesicles derived from bovine chromaffin granules (bCG); Potency ratio expressed as IC50 of compound/IC50 of baf A1. The essentials:
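Proton transport in bovine chromaffin granule inside-out vesicles, read by acridine orange (5 μM) fluorescence quench with 1 mM Na₂ATP, pH 7.4. IC50 from ≥3 duplicated doses by four-parameter logistic fit. Each IC50 is divided by the bafilomycin A₁ IC50 from the same experiment, to correct for membrane batch and protein level.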
As to `CO/C1=C\C(C)=C\[C@@H](C)[C@@H](O)[C@@H](C)C/C(C)=C/C=C/[C@H](OC)[C@@H]([C@@H](C)[C@@H](O)[C@H](C)[C@@]2(O)C[C@@H](OC)[C@H](C)[C@@H](C(C)C)O2)OC1=O`, the Potency ratio was 1.2.

For the compound `CCO[C@@H]1C[C@](O)([C@@H](C)[C@H](O)[C@H](C)[C@H]2OC(=O)/C(OC)=C/C(C)=C/[C@@H](C)[C@@H](O)[C@@H](C)C/C(C)=C/C=C/[C@@H]2OC)O[C@H](C(C)C)[C@H]1C`, the Potency ratio was 1.2.

`CO/C1=C\C(C)=C\[C@@H](C)[C@@H](O)[C@@H](C)C/C(C)=C/C=C/[C@H](OC)[C@@H]([C@@H](C)[C@@H](O)[C@H](C)[C@@]2(O)CC(=O)[C@H](C)[C@@H](C(C)C)O2)OC1=O`: the Potency ratio is 2.2.

Take `CO/C1=C\C(C)=C\[C@@H](C)[C@@H](O)[C@@H](C)C/C(C)=C/C=C/[C@H](OC)[C@@H]([C@@H](C)[C@@H](O)[C@H](C)C(=O)/C=C/[C@H](C)C(O)C(C)C)OC1=O` (some centres not stated): the Potency ratio stood at 15.

Consider `C/C=C/CC(=O)[C@@H](C)[C@H](O)[C@H](C)[C@H]1OC(=O)/C(OC)=C/C(C)=C/[C@@H](C)[C@@H](O)[C@@H](C)C/C(C)=C/C=C/[C@@H]1OC`, for which the Potency ratio amounted to 21.

As for `CO/C1=C\C(C)=C\[C@@H](C)C(=O)[C@@H](C)C/C(C)=C/C=C/[C@H](OC)[C@@H]([C@@H](C)[C@@H](O)[C@H](C)[C@@]2(O)C[C@@H](O)[C@H](C)[C@@H](C(C)C)O2)OC1=O`, the Potency ratio was 32.

Turning to `COC1/C=C(\C)C[C@@H](C)[C@@H](O)[C@@H](C)CC(C)/C=C/CC(OC)[C@@H]([C@@H](C)[C@@H](O)[C@H](C)[C@@]2(O)C[C@@H](O)[C@H](C)[C@@H](C(C)C)O2)OC1=O` (some centres not stated), the Potency ratio was 2110.

`CCCO[C@@H]1C[C@](OC)([C@@H](C)[C@H](O)[C@H](C)[C@H]2OC(=O)/C(OC)=C/C(C)=C/[C@@H](C)[C@@H](O)[C@@H](C)C/C(C)=C/C=C/[C@@H]2OC)O[C@H](C(C)C)[C@H]1C`: the Potency ratio came out at 5.

Take `CO/C1=C\C(C)=C\[C@@H](C)[C@@H](O)[C@@H](C)C/C(C)=C/C=C/[C@H](OC)[C@@H]([C@@H](C)[C@@H](O)[C@H](C)[C@@]2(O)C[C@@H](O)[C@H](C)[C@@H](C(C)C)O2)OC1=O`: the Potency ratio turned out to be 1.

Regarding `C/C=C/CC(O)[C@@H](C)[C@H](O)[C@H](C)[C@H]1OC(=O)/C(OC)=C/C(C)=C/[C@@H](C)[C@@H](O)[C@@H](C)C/C(C)=C/C=C/[C@@H]1OC` (some centres not stated), the Potency ratio was 2.6.

On to `CO/C1=C\C(C)=C\[C@@H](C)[C@@H](O)[C@@H](C)C/C(C)=C/C=C/[C@H](OC)[C@@H]([C@@H](C)[C@@H](O)[C@H](C)[C@@]2(OC)C[C@@H](O)[C@H](C)[C@@H](C(C)C)O2)OC1=O`, for which the Potency ratio is 1.4.

As to `CO/C1=C\C(C)=C\[C@@H](C)[C@@H](O)[C@@H](C)C/C(C)=C/C=C/[C@H](OC)[C@@H]([C@@H](C)[C@@H](O)[C@H](C)[C@@]2(O)C[C@@H](NC3CCCCC3)[C@H](C)[C@@H](C(C)C)O2)OC1=O`, the Potency ratio came out at 9.2.

Regarding `CO/C1=C\C(C)=C\[C@@H](C)[C@@H](O)[C@@H](C)C/C(C)=C/C=C/[C@H](OC)[C@@H]([C@@H](C)[C@@H](O)[C@H](C)[C@@]2(O)C[C@@H](N3CCCCC3)[C@H](C)[C@@H](C(C)C)O2)OC1=O`, the Potency ratio worked out at 6.7.

`CO/C1=C\C(C)=C\C(C)C(=O)[C@@H](C)C/C(C)=C/C=C/C(OC)[C@@H]([C@@H](C)C(=O)[C@H](C)C2=CC(=O)[C@H](C)[C@@H](C(C)C)O2)OC1=O` (some centres not stated): the Potency ratio is 3050.

Consider `CO/C1=C\C(C)=C\[C@@H](C)[C@@H](O)[C@@H](C)C/C(C)=C/C=C/[C@H](OC)[C@@H]([C@@H](C)[C@@H](O)[C@H](C)C(O)C[C@H](O)[C@H](C)C(O)C(C)C)OC1=O` (some centres not stated), for which the Potency ratio was found to be 8.2.

As for `COC(=O)/C(=C/C(C)=C/[C@@H](C)[C@@H](O)[C@@H](C)C/C(C)=C/C=C/[C@H](OC)[C@H](O)[C@@H](C)[C@@H](O)[C@H](C)[C@@]1(O)C[C@@H](O)[C@H](C)[C@@H](C(C)C)O1)OC`, the Potency ratio stood at 330.

`CO/C1=C\C(C)=C\[C@@H](C)C(=O)[C@@H](C)C/C(C)=C/C=C/[C@H](OC)[C@@H]([C@@H](C)[C@@H](O)[C@H](C)[C@@]2(O)CC(=O)[C@H](C)[C@@H](C(C)C)O2)OC1=O`: the Potency ratio stood at 112.
